# Source: ChEMBL document CHEMBL4513216, “Probing the Open Global Health Chemical Diversity Library for Multistage-Active Starting Points for Next-Generation Antimalarials” (ACS Infect Dis, 2020)
# Experiment: Toxicity liver stage against HepG2, at 10uM
# Type: cell-based
# Set-up: test concentration 10 uM, cell line HepG2-A16-CD81EGFP
# Details: human, HepG2-A16-CD81EGFP cells; read-out: INHIBITION
# How it was run: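 Uninfected HepG2-A16-CD81EGFP cells, 3 × 10^3 per well, 1536-well, plated on prespotted compound at 10 μM final, parasite-free screening media added to match infected plates; puromycin 10 μM positive, DMSO 0.5% negative; run in parallel with 48 h PbLuc assay at 37 °C, 5% CO2; viability by CellTiter-Glo luminescence, normalized to controls.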
row,Structure (SMILES),cytotoxicity at 10 µM [%]
1,CC(C)CS(=O)(=O)N1C[C@@H]2C[C@H](C(=O)N3CCN(C)CC3)[C@H](C1)O2,0.508
2,COc1ccc(CN2C[C@@H]3COC[C@]3(COc3cccnc3)C2)cc1,-18.4
3,O=C(C1CCOCC1)N1C[C@@H]2OCCN(CCN3CCCC3)[C@@H]2C1,-3.83
4,NC(=O)c1cccnc1N1CCN(c2ncnc3c2CCNC3)CC1,-3.03
5,Cn1ncc2c1CCCC2NCc1cccc(C(F)(F)F)c1 (stereo not given),-8.25
6,CC(=O)N1CCC(c2nc3ccc(-c4ccnn4C)cn3n2)CC1,6.84
7,CC(C)=Cc1c(-c2ccccc2)ncn1CCS(C)(=O)=O,-3.15
8,O=C(c1cccnc1)N1CCc2c(nc(N3CCCC3)[nH]c2=O)C1,4.51
9,COc1ccc(CN2CC(O)CN(C(=O)OCC(C)(C)C)CC2=O)cc1 (stereo not given),2.55
10,CC(=O)N1CCC(c2nccnc2Oc2ccccc2)CC1,3.7
11,COc1cccc(OCCn2c(C)c(C)oc2=O)c1,-7.12
12,NCCn1nc(C2CCN(C(=O)Cc3ccccc3)C2)c2nccnc21 (stereo not given),-15.9
13,CCC[C@@H]1CN(Cc2c[nH]nc2-c2ccc(F)cc2)C[C@H]1NS(C)(=O)=O,3.25
14,CCn1nc(C)c(CCNC(=O)C2CCCN(C3CCCC3)C2)c1C (stereo not given),-9.34
15,CCN1CCN(CCNC(=O)c2sc(C(C)C)nc2C)CC1,6.23
16,COCCN1CCN(Cc2cnc(C3(C)CCCCO3)nc2)CC1 (stereo not given),1.16
17,CCOCC1CN(c2ccc(C)nn2)Cc2nn(CC)cc21 (stereo not given),11.5
18,CCN1C(=O)[C@H]2CN(Cc3cccnc3)C[C@H]2C12CCN(C(C)=O)CC2,-1.8
19,CCNC(=O)c1sccc1N(C)S(=O)(=O)c1ccc(Cl)cc1,10.8
20,Cc1ccc(Cl)cc1NCc1nc2n(n1)CCCCC2,5.89
21,CCN1CC(C(=O)NCCCc2nc(C)c(C)s2)CC1=O (stereo not given),-7.03
22,CN1CCCN(c2ncnc(N3CCOCC3)c2N)CC1,1.08

row,Structure (SMILES),cytotoxicity at 10 µM [%]
1,Cc1nn(C)c(C)c1-c1c(-c2ccccc2)ncn1[C@H](CO)C(=O)O,-2.34
2,CCc1nc(C2CCCN2Cc2nc3ccccc3o2)no1 (stereo not given),3.06
3,COc1ccc(NC(=O)c2ccco2)c(N2CCN(C(C)=O)CC2)n1,-10.2
4,O=C(O)c1nnn(Cc2cccc(C(F)(F)F)c2)c1-c1cccnc1,6.46
5,CCNC(c1cccnc1)c1ccc(F)c(C)c1 (stereo not given),-1.77
6,Cc1cc(NC(=O)Cn2cnc(-c3cccs3)cc2=O)no1,-0.243
7,CC(C)N1CCC(Nc2ccn(Cc3ccccn3)n2)C1=O (stereo not given),-2.43
8,CN(C)c1nc(N)nc(CN2CCCC(c3ccccc3)CC2)n1 (stereo not given),5.47
9,CN1CCN(C(=O)c2cnn(-c3ccccc3Cl)c2)CC1,-5.51
10,O=C(NCCc1coc(-c2ccc(F)cc2)n1)NC1CCC(O)CC1 (stereo not given),7.96
11,Cc1cccc(N2CCN(CC(=O)N3CCCC(N(C)C)CC3)CC2)c1 (stereo not given),-3.73
12,CCc1nc(CN(C(C)=O)C2CCN(CCc3ccccn3)C2)no1 (stereo not given),-11.6
13,COCC(C)(C#N)NC(=O)c1cn(-c2cccc(Cl)c2F)nn1 (stereo not given),0.472
14,Cc1cccc(N2CCC3(CCN(C(=O)c4cccnc4)CC3)C2)n1,-0.482
15,OC(COCc1ccc(Cl)cc1)CN1CCC(c2ccn[nH]2)CC1 (stereo not given),-7.21
16,Cc1nc(-c2cc(C(=O)N3CCCN(C)CC3)c3ccccn23)cn1C,5.59
17,CCc1ccc(C(=O)N2CCN(CCO)CC2)o1,-5.22
18,O=C(Nc1cccs1)NC(CCCO)c1ccccc1 (stereo not given),9.18
19,COCCN(CC(C)C)c1cc(C)ncn1,1.38
20,CC(C(N)=O)N(C)CCCc1cc(-c2ccccc2)no1 (stereo not given),-5.01
21,Cc1nc(C)n(CC2CCCN2Cc2ncc(-c3ccccc3)o2)n1 (stereo not given),-4.92
22,Cn1cc(C2=CCN(CCC(=O)NCc3ccc(Cl)cc3)CC2)cn1,-1.77

row,Structure (SMILES),cytotoxicity at 10 µM [%]
1,CCN(CC)C(=O)Cc1csc(C(C)C)n1,-1.55
2,Cc1cc(=O)n2nc(-c3cccs3)nc2n1CC(=O)NC(C)C,12.7
3,CC(Cn1cc(Br)cn1)C(=O)Nc1ccc(C(N)=O)cc1 (stereo not given),-0.609
4,CCn1ncc2c(C(F)(F)F)cc(-c3ccn(C)n3)nc21,4.75
5,CS(=O)(=O)NCc1cn2c(n1)CN(Cc1cccnc1)CC2,-103
6,Cc1cc(CN2CCC3(CC2)C(=O)NCCN3CC2CC2)oc1C,-67.5
7,CC1CCN(S(=O)(=O)c2cccn(CC(=O)NC3CCCC3)c2=O)CC1,-14.6
8,CC(=O)N1CCN2C[C@H](CO)[C@@H](c3ccccc3)[C@H]2C1,3.54
9,COc1cc(C(=O)NC(CC(=O)O)c2cccs2)cc(Cl)c1OC (stereo not given),4.31
10,CCN(C)C[C@H]1CC[C@@H](Cc2ccc3c(cnn3C)c2)O1,-0.957
11,CCCNC(=O)NCc1cccnc1OC,4.6
12,Cc1nn(CC(O)CN2CCC(C)CC2)c(=O)c(C#N)c1C (stereo not given),5.84
13,COCCN(CCc1ccccc1)Cc1nc2c(cnn2C)c(=O)[nH]1,-7.57
14,Cc1ccc(C(=O)N2C[C@H]3CN(Cc4csc(C)n4)C[C@H]3C2)cn1,-143
15,Cc1cc(C(=O)NCc2ccco2)nn1C,-2.8
16,CC(C)C(=O)N1CCCC1C(=O)Nc1cc(C(F)(F)F)ccc1F (stereo not given),-0.359
17,O=C1CO[C@@H]2CN(S(=O)(=O)c3ccccc3F)C[C@H]2N1,0.0416
18,CC(C)N(C)[C@@H]1CCN(S(C)(=O)=O)[C@H]1Cc1ccccc1,5.7
19,Cc1ccc(S(=O)(=O)NCCNC(=O)c2cncnc2C)cc1,-1.51
20,O=S(=O)(c1cn[nH]c1)N1CCC(O)(CN2CCC(F)(F)CC2)C1 (stereo not given),5.92
21,COc1ccc(CNc2n[nH]c(C)n2)cc1,1.64
22,O=C(O)c1ccnc(-c2ccnc(NCCc3nc4c(s3)CCC4)n2)c1,-4.23

row,Structure (SMILES),cytotoxicity at 10 µM [%]
1,CN1CCCN(C(C(=O)O)c2ccc3c(c2)OCO3)CC1 (stereo not given),1.83
2,O=C(O)c1csc(NCCc2ccccc2)n1,0.501
3,CCn1cnnc1CNC(=O)N1CCCN(C(C)=O)CC1,1.18
4,Cc1n[nH]c(C)c1CCC(=O)N1CCC(O)(CN2CCOCC2)C1 (stereo not given),3.38
5,Cn1ncnc1NS(=O)(=O)c1ccc(F)cc1,7.66
6,CC(C)c1cc(C(=O)NCCN2CCCS2(=O)=O)n[nH]1,-9.91
7,COc1cccc(CC2CN(C3CCC3)CCO2)c1 (stereo not given),0.388
8,O=C(CN1CCCC1CCCO)NCc1ccccn1 (stereo not given),-5.6
9,Cn1cc(CN2CCC(c3cc(COc4cccc(Cl)c4)[nH]n3)C2)cn1 (stereo not given),-2.93
10,Cc1nn(C)c(C)c1C(C(=O)O)N1CCc2ccccc2C1 (stereo not given),-0.492
11,CCn1cc(S(=O)(=O)N2CCCCCC2c2cc(C)on2)cn1 (stereo not given),7.43
12,Cn1nccc1CN1CCOC(c2ccc(-c3cncnc3)cn2)C1 (stereo not given),3.27
13,COCCOc1ccc(NC(=O)C2CCC2)cn1,-9.65
14,CC(C)[C@H]1CN(Cc2c[nH]cn2)C[C@@H]1NC(=O)CC1CCC1,-39
15,CN1CCN(C(=O)Cc2ccc(F)cc2)Cc2cccnc21,0.0773
16,COc1ccccc1C1CNC(=O)c2nc(-c3cnn(C)c3)[nH]c2C1 (stereo not given),-5.33
17,Cc1cccc(OC2CCN(c3ccc(C#N)cn3)CC2)n1,15.5
18,NS(=O)(=O)c1ccc(NC(=O)CSc2ccc3c(c2)CCC3)cc1,-9.06
19,COC(=O)c1cc(OCC2CCC2)cc(C(=O)NC2CCC(O)CC2)c1 (stereo not given),-14.2
20,CCc1nc(C2CCCN2CCCc2nc3ccccc3o2)no1 (stereo not given),-7.92
21,Cc1ncc(CNC(=O)c2oc3ccccc3c2CN(C)C)s1,13.5
22,Cc1ccc(N2C[C@H](C)[C@]3(CCN(c4cccnc4)C3=O)C2)nn1,-1.22

row,Structure (SMILES),cytotoxicity at 10 µM [%]
1,Cc1ccc2c(c1)OC(C)CN2C(=O)c1c[nH]c(C)cc1=O (stereo not given),2.36
2,O=C(NC1CC1)c1ccnc(N2CCOC(c3ccc(Cl)cc3)C2)c1 (stereo not given),4.44
3,CCn1ccnc1CN1CCN(c2ccc3nnc(C)n3n2)CC1,3.35
4,c1cnn(Cc2cnc3n2CCN(CC2CCCCC2)C3)c1,-78.8
5,CC(C)[C@@H]1CN(S(=O)(=O)Cc2ccccc2)C[C@H]1C(=O)O,-1.05
6,O=C1CN(C(=O)C2CCCCC2)CC(O)CN1Cc1ccco1 (stereo not given),-2.67
7,O=C(NCCCN1CCOCC1)c1ccnc(OCc2ccccc2)c1,-21.4
8,Cc1cccc(OCCN2CCN(Cc3noc(C)n3)CC2)c1,-8.78
9,Cn1cnc2c1C(COCC1CCOCC1)CN(C(=O)c1ccoc1)C2 (stereo not given),-7.8
10,O=C(NC[C@]12COC[C@H]1CN(Cc1ccncc1)C2)c1ccco1,8.75
11,Cc1nc(C)n(CC2CN(CCOc3cccc(F)c3)CCO2)n1 (stereo not given),-12.7
12,Cc1nnc(N2CCCC3(CN(Cc4cccnc4)CCO3)C2)o1 (stereo not given),4.96
13,CCSCCNC(=O)Nc1cc(C(=O)N2CCOCC2)ccc1Cl,-55.2
14,Cn1nc2c(c1NC(=O)c1ccc(Cl)s1)CCC2,-1.51
15,O=c1cc(Cn2ccnc2)nc2n1CCCN(CC1CCOCC1)C2,12.7
16,Cc1ccccc1C1(CNC(=O)c2cccc(S(C)(=O)=O)c2)CC1,-0.185
17,CC(NC(=O)CN(C)C(C)C)c1ccc(Oc2cccnc2)c(F)c1 (stereo not given),2
18,CN(Cc1cnn(C)c1)C(=O)C1COCC(=O)N1Cc1ccccc1 (stereo not given),-4.33
19,COCCN1CCO[C@@H]2CN(C(=O)Cc3ccccc3)CC[C@@H]2C1,4.98
20,CN(C)C(=O)c1nc(CN2CC(Cc3ccccc3)CC2=O)no1 (stereo not given),-0.849
21,Cn1cnnc1SCC(=O)NC1CC(=O)N(CCc2cccc(Cl)c2)C1 (stereo not given),2.3
22,CN(C)C(=O)CO[C@H]1CN(Cc2ccc3c(c2)OCO3)[C@@H]2COC[C@H]12,5.9
